High-throughput results (PubChem)
Sampled rows, rich in hits. Any-hit rate of the full collection: about 0.77%.
mIAP block: mouse IAP inhibition; 330,000 compounds, 0.2% hits; purified mouse IAP, CDP-Star luminescence, 30 min; inhibition, % at 10 µM; AID 2806;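 active = inhibition of at least 40% at 10 µM in the primary screen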;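 also: plate controls were DMSO with enzyme for no effect and no enzyme wells for full effect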
mIAP activ: mouse IAP activation; activation factor at 10 µM; 330,000 compounds, 0.24% hits; muIAP, CDP-Star luminescence, 30 min; hits give high values; 1 = vehicle-only enzyme signal, 0 = enzyme-free wells;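 active = activation factor of at least 2 at 20 µM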
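System: mouse IAP enzyme. Reagent: CDP-Star chemiluminescent phosphatase substrate. Benchmarks: DMSO wells, no-enzyme wells. Times: 30 min enzyme-substrate-compound incubation at room temperature. Detection: luminescence from enzymatic CDP-Star hydrolysis. Doses: test compounds delivered from DMSO solution.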
hIAP inh: blocks human intestinal alkaline phosphatase; P09923; purified IAP, CDP-Star luminescence, 30 min; inhibition, % at 10 µM; 330,000 compounds, 0.12% hits;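 active = inhibition reaching a set limit with compound at 10 µM in the primary screen, cut at about 35% in these data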;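 also: plate controls were DMSO wells with enzyme for no effect and no-enzyme buffer wells for full effect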
Target sequence (P09923 whole entry, looked up): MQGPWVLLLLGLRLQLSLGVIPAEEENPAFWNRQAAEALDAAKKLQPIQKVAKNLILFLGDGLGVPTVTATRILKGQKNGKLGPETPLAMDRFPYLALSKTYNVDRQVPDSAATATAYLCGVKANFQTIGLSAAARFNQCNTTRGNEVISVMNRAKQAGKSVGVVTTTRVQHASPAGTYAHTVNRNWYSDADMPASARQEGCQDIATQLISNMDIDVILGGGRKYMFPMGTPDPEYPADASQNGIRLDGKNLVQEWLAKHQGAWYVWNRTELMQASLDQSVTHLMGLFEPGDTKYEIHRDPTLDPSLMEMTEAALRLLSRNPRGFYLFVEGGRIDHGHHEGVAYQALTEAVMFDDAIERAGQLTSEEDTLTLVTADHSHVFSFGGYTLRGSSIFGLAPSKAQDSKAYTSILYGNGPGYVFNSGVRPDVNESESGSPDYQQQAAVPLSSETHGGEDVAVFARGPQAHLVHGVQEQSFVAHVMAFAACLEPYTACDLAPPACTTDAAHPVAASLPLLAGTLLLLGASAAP
hIAP act: increases human intestinal alkaline phosphatase activity. activation factor at 10 µM. purified human IAP, CDP-Star luminescence, 30 min; hits give high values; 1 = vehicle-only enzyme, 0 = enzyme-free background. 330,000 compounds, 0.16% hits;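 active = activation factor of the enzyme at least 2-fold when tested at 20 µM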
bIAP inhibitor: blocks bovine intestinal alkaline phosphatase activity; inhibition, % at 20 µM; AID 1019; 190,000 tested, under 10 active; purified bovine IAP, CDP-star luminescence, 30 min;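 active = over 50% inhibition of intestinal alkaline phosphatase at 20 µM in the single-dose screen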
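test system = bovine IAP enzyme | medium = DEA buffer 100 mM, pH 9.8, with MgCl2 1.0 mM, ZnCl2 0.02 mM | detection = luminescence | dosing = single compound dose of 20 µM, 2% DMSO final | incubation = 30 min reaction at room temperature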
bIAP activator: increases bovine intestinal alkaline phosphatase activity; purified bovine IAP, CDP-star luminescence, 30 min; hits give high values; fold of DMSO-control signal, blank-subtracted; activation factor at 20 µM; 200,000 compounds, 0.17% hits;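 active = activation factor of 2 or more at 20 µM, a signal rise over negative controls twice the positive control's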
hIAP act conf: human IAP activation confirmation; shares compounds with hIAP act; purified IAP, CDP-Star luminescence, 30 min; hits give low values; activation (%Activity, negative = activation), % at 8.3 µM; 880 compounds, 10% hits;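 active = at least twofold enzyme activation in any of six single-dose repeats, which the averaged readout prints as negative percent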
Numbers without * were called inactive; nt = no result shown.

SMILES	mIAP block	mIAP activ	hIAP inh	hIAP act	bIAP inhibitor	bIAP activator	hIAP act conf
CCN=C1SC(C(=O)Nc2cccc(C)c2)CC(=O)N1CC (stereo unspecified)	0.4	0.996	-6.2	1.06	9.4	0.9	nt
O=C(O)CCn1nnc(-c2cccs2)n1	-3.5	1.03	-103.2	2.03*	0.5	1	-0.3
CCOc1c(Br)cc(/C=C(\C#N)C(=O)NC2CC2)cc1OC	1.2	0.988	40.6*	0.594	nt	nt	5.1
NC1=NC2(CCCCC2)N=C(Nc2ccc(F)cc2F)N1	0.9	0.991	12.1	0.879	-25.8	1.3	nt
O=C(CSc1ncn[nH]1)NNC(=O)c1ccccc1	8.1	0.919	-123.4	2.23*	nt	nt	-23.5
Cc1ccc(N2C(=O)CSCC2=O)cc1	0.8	0.992	-8.0	1.08	4.7	1	nt
CSc1cccc(NC(=O)C2CCCN(S(=O)(=O)c3ccc(F)cc3)C2)c1 (stereo unspecified)	-35.2	1.35	-14.8	1.15	12.0	0.9	nt
Cn1ccnc1SCc1ccc(Cl)cc1Cl	-8.4	1.08	-119.0	2.19*	nt	nt	18.6
Cn1cccc1C(=O)NC(=O)CSc1nc2ccccc2s1	-1.1	1.01	-106.7	2.07*	10.9	0.9	0.5
O=C1/C(=C\c2ccc(O)cc2)SC(=S)N1Cc1ccccc1	22.3	0.777	37.0*	0.63	nt	nt	1.7
Cc1nc2c3ccccc3nc(NNC(=O)CCC(=O)N3CCN(c4ccccc4)CC3)n2n1	8.1	0.919	-128.1	2.28*	nt	nt	-42.3
Cc1c(C(=O)N/N=C/c2cccnc2)sc(N)c1C#N	10.5	0.895	11.8	0.882	nt	nt	nt
COC(=O)c1[nH]c2ccccc2c1NC(=O)CN1CCCCCC1	4.2	0.958	-6.8	1.07	-17.1	1.2	nt
COc1ccc(NC(=O)c2cc(-c3cc(C)c(C)cc3O)n[nH]2)c(OC)c1	-4.4	1.04	-111.5	2.12*	nt	nt	-19.5
CCOC(=O)c1c(S(=O)(=O)N2CCCCC2C)c(C)n(C)c1C (stereo unspecified)	2.7	0.973	-22.6	1.23	nt	nt	nt
CC1CCCCC1NC(=O)CSc1nnc(COc2ccc(Cl)cc2)o1 (stereo unspecified)	2.9	0.971	1.7	0.983	nt	nt	nt
COc1cc(/C=C2\SC(=S)N(NC(=O)c3ccc(O)cc3)C2=O)ccc1O	34.1	0.659	43.6*	0.564	nt	nt	1.7
Cc1c(C(C)NC(=O)Nc2ccc(F)cc2F)cnn1C (stereo unspecified)	-5.0	1.05	-110.4	2.1*	-13.3	1.1	-47.3
Cc1cccc2sc(NNC(=O)c3cc(=O)c4ccccc4o3)nc12	31.2	0.688	-95.4	1.95	-13.9	1.1	nt
COc1ccc(C(=O)N=C2CCC(C#N)=C3c4cc(OC)c(OC)cc4CCN23)cc1	-12.3	1.12	-105.8	2.06*	34.3	0.7	9.0
O=C(N/N=C/c1ccco1)c1cc(-c2ccc(Cl)s2)[nH]n1	4.4	0.956	-100.8	2.01*	-25.6	1.3	-66.2
CCOC(=O)C1CCN(C(=O)COc2ccc3c(C)cc(=O)oc3c2)CC1	5.9	0.941	16.5	0.835	nt	nt	nt
Cc1nc2c3ccccc3nc(NNC(=O)CCC(=O)N3CCC(C)CC3)n2n1	2.4	0.976	-133.3	2.33*	nt	nt	0.7
C=CCOc1ccc(/C=C/C(=O)OCC(=O)Nc2c(C)n(C)n(-c3ccccc3)c2=O)cc1	6.3	0.937	-8.3	1.08	nt	nt	nt
COc1ccc(C2N(Cc3ccccc3)CC(=O)N2/N=C(\C)c2ccccc2)cc1 (stereo unspecified)	7.3	0.927	7.4	0.926	-13.5	1.1	nt
SMILES	mIAP block	mIAP activ	hIAP inh	hIAP act	bIAP inhibitor	bIAP activator	hIAP act conf
COc1ccc2nc(NNC(=O)c3cc(=O)c4ccccc4o3)sc2c1	14.4	0.856	-123.7	2.24*	3.9	1	-71.1
CN1C(=O)C(=O)/C(=C(/O)c2ccc(Br)cc2)C1c1ccc(Cl)cc1 (stereo unspecified)	7.3	0.927	40.7*	0.593	nt	nt	5.4
Cc1cc(C)n(C(=O)C23CC4CC(CC(C4)C2)C3)n1	13.5	0.865	-135.6	2.36*	1.5	1	-125.8*
O=C1c2ccccc2C(=O)C1c1ccc(O)cc1	8.5	0.915	-30.1	1.3	8.6	0.9	nt
O=C(NC(=S)NNC(=O)c1ccc(Cl)cc1Cl)c1cccnc1	27.2	0.728	-5.0	1.05	-2.9	1	nt
Cc1ccc(O)c(N/C=C/C(=O)c2ccc(F)cc2)c1	5.7	0.943	-184.7	2.85*	nt	nt	-119.6*
O=C(OCCOc1ccccc1F)c1cccc(S(=O)(=O)N2CCOCC2)c1	5.7	0.943	9.5	0.905	nt	nt	nt
N/C(=N\OC(=O)c1cccc2ccccc12)c1cccc([N+](=O)[O-])c1	-2.6	1.03	5.4	0.946	11.2	0.9	nt
COc1cc(OC)c2cc(C(=O)N[C@H](C(=O)N3CCC[C@H]3C(=O)O)C(C)C)n(C)c2c1	3.3	0.967	-2.7	1.03	nt	nt	nt
O=C(NCCc1ccc(Cl)cc1)Nc1ccc(F)cc1	-40.5	1.41	-10.6	1.11	-13.5	1.1	nt
O=C(NNC(=S)NC(=O)c1ccc(F)cc1)c1ccncc1	23.3	0.767	-112.1	2.12*	nt	nt	-55.6
COc1cccc(-c2nc(CS(=O)(=O)CC(=O)Nc3ccccc3C)c(C)o2)c1	-3.4	1.03	-31.9	1.32	nt	nt	nt
CCOC(=O)Cc1nc2nc(C)cc(C)n2n1	5.9	0.941	-4.0	1.04	-8.2	1.1	nt
CN(C)CCOC1c2ccccc2CCc2ccc3ccccc3c21 (stereo unspecified)	10.1	0.899	5.6	0.944	nt	nt	nt
CCOC(=O)C1=C(c2ccc(OC)cc2)OC(N)=C(C#N)C1c1cccnc1 (stereo unspecified)	-3.6	1.04	-195.1	2.95*	nt	nt	-0.5
C=CCN1C(=O)/C(=C\C=C2\N(C)c3ccccc3C2(C)C)SC1=S	38.5	0.615	45.6*	0.544	14.0	0.9	-267.3*
CC(C)=CCc1c(O)ccc(C2COc3c(CC=C(C)C)c(O)cc(O)c3C2=O)c1O (stereo unspecified)	13.7	0.863	-11.2	1.11	nt	nt	nt
COc1cccc(C(=O)NCC(=O)NNc2ncnc(N)c2[N+](=O)[O-])c1	16.8	0.832	-170.7	2.71*	-26.0	1.3	7.6
CCN1/C(=C/c2ccc3ccccc3[n+]2CC)C=Cc2ccccc21	25.9	0.741	36.4*	0.636	nt	0.3	-49.3
CC(=O)c1cccc(NC(=O)NC2CCCCCCC2)c1	-17.9	1.18	-23.4	1.23	nt	nt	nt
O=[N+]([O-])c1ccc(N2N=C(c3ccccc3)CC2c2ccccc2O)cc1 (stereo unspecified)	19.3	0.807	37.6*	0.624	nt	nt	-50.3
O=C(NCCCN1CCOCC1)C(=O)N/N=C/c1ccccc1Cl	5.2	0.948	13.7	0.863	nt	nt	nt
